Assay outcomes as filed in PubChem.
Rows were chosen to be rich in hits. Some 4.3% of all compounds tested hit in one or more screens of this group.
PREPL inhibitor – PREPL enzyme inhibitors, primary screen, biochemical, fluorescence polarization; inhibition, % at 5.96 µM; 320,000 tested, 0.68% active; AID 2751, 2010; recombinant PREPL, fluorescence polarization activity-based probe; Prolyl endopeptidase-like (Homo sapiens), Q4J6C6; in the data active = inhibition above about 43%
UBC13 inh – UBC13 polyubiquitin chain formation inhibitors, primary screen, biochemical, TR-FRET, uHTS; Ubiquitin-conjugating enzyme E2 N (Homo sapiens), P61088; inhibition, % at 20 µM; 330,000 tested, 0.47% active; in the data active = inhibition above about 45%, passing the limit was not always enough; inconclusive = no clear call, values can overlap the other calls
Target sequence (P61088 whole entry, looked up): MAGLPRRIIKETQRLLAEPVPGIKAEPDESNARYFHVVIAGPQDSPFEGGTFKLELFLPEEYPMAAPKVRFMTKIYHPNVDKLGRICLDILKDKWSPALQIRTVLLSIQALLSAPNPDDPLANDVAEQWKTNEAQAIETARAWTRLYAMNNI
ALR inh – inhibitors of human ALR sulfhydryl oxidase, primary screen, biochemical, H2O2 detection, HRP-luminol luminescence, single point; inhibition, % (test concentration not listed); AID 485317, 2010; 290,000 tested, 3.8% active; purified ALR, DTT oxidation;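 active = mean replicate inhibition above about 79%, with every replicate also reaching it, limit read from the data; inconclusive = only one of the two criteria met; inactive = mean below limit and not every replicate reaching it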
Target sequence (P55789 whole entry, looked up): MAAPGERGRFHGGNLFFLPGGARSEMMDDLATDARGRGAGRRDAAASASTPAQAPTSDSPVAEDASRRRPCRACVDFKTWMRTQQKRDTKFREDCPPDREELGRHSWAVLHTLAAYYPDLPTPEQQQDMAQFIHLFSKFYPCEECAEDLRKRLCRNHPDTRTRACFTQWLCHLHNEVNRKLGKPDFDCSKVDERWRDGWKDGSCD
RBBP9 inhibitor – human RBBP9 inhibitors, primary screen, biochemical, fluorescence polarization, FP-Rh probe, HTS; 220,000 tested, 0.2% active; Serine hydrolase RBBP9 (Homo sapiens), O75884; inhibition, % at 7.94 µM; recombinant RBBP9;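 active = inhibition above the campaign mean of all tested compounds plus 3 SD, cut at about 14% in these data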
Target sequence (O75884 whole entry, looked up): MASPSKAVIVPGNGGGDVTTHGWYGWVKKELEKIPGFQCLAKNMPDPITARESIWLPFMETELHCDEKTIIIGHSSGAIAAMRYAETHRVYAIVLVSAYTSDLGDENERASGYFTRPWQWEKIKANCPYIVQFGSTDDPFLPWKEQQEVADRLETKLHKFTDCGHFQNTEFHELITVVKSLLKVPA
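Test system: recombinant human RBBP9; Timing: 30 min then 45 min, 25 °C; Detection: fluorescence polarization; Control set: RBBP9 with DMSO as uninhibited control, no-protein wells as full inhibition; Compound dosing: one concentration, 7.94 µM nominal, 0.794% DMSO; Probe or stimulus: FP-Rh activity-based probe, 375 nM before mixing.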
Rin1-Abl PPI inh – inhibitors of Rin1-Abl protein binding, primary screen, biochemical, TR-FRET. Tyrosine-protein kinase ABL1 (Homo sapiens) + Ras and Rab interactor 1 (Homo sapiens), …. AID 588664, 2011. inhibition, % at 7.35 µM. 360,000 tested, 0.4% active; in the data active = inhibition above about 5%, passing the limit was not always enough
SUMO HTRF inh – inhibitors of in vitro SUMOylation cascade, primary screen, biochemical, HTRF, uHTS; SUMO-conjugating enzyme UBC9 (Homo sapiens), P63279; HTRF SUMOylation assay, SAE1/SAE2 + UBC9; inhibition, % at 35 µM; 290,000 tested, 0.36% active; AID 2006, 2009; in the data active = inhibition above about 50%, passing the limit was not always enough; inconclusive = no clear call, values can overlap the other calls
Target sequence (P63279 whole entry, looked up): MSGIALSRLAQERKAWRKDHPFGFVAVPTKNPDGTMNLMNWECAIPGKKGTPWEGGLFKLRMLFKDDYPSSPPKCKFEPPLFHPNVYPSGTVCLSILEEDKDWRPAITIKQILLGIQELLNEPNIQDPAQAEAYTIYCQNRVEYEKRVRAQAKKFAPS
Of the large screens only hits and unclear results are named; the others gave an inactive call.

CC(C)COC(=O)N1CCCCC1c1cc(C(=O)NCc2ccc(F)cc2)no1 (centres undefined)	none (no result: PREPL inhibitor, UBC13 inh, ALR inh, RBBP9 inhibitor, SUMO HTRF inh)
Cc1c(Cl)c(C(=O)NNC(=S)Nc2ccccc2)nn1C	ALR inh 91
CCn1c(SCC(=O)N2CCC(C)CC2)nc2c(c1=O)SC(C)C2 (centres undefined)	none (no result: RBBP9 inhibitor)
CS(=O)(=O)N1CCN=C1SCc1ccc([N+](=O)[O-])cc1	ALR inh 99
CN(C)c1ccc(/C=N/NC(=O)c2ccco2)cc1	ALR inh 99
Cc1nnc2sc(SCc3ccc(Cl)cc3)nn2c1=O	none (no result: ALR inh)
COc1cccc(N2CCN(C(=O)c3ccc(CS(=O)Cc4ccc(C)cc4)o3)CC2)c1 (centres undefined)	ALR inh 79.5 (no result: RBBP9 inhibitor)
CCCC(=O)Nc1cc2c3c(c1)C(C)C(=O)N3CCC2 (centres undefined)	none (no result: RBBP9 inhibitor)
CC1(N(O)C=C2C=CC(=O)C=C2)CCCCC1=O (centres undefined)	ALR inh 99
CCOC(=O)N1CCC(NC(=O)CSCc2nc(-c3ccc(OC)c(OC)c3)oc2C)CC1	ALR inh 98.4
N/C(=N/O)c1ccccc1N1CCC(Cc2ccccc2)CC1	ALR inh 92
COc1cccc(CSCC(=O)NCCc2ccccc2)c1OC	none (no result: RBBP9 inhibitor)
Cc1nn(Cc2ccccc2)c(N)c1-c1ccccc1	ALR inh 97
CCCc1cc(C(=O)N2CCCC(Nc3ccc(C)c(C)c3)C2)n(C)n1 (centres undefined)	ALR inh 98.4 (no result: RBBP9 inhibitor)
O=C(NNc1c(F)c(F)cc(F)c1F)c1ccc(Cl)nc1	ALR inh 96 (no result: RBBP9 inhibitor)
N#Cc1cc2c([nH]c1=S)CCCCCC2	none (no result: ALR inh)
C/C(=N\Nc1ccccn1)c1cccs1	ALR inh 99
CC(=O)Nc1ccc(SCC(=O)NCC2(N3CCCCC3)CCCCC2)cc1	ALR inh 98.9 (no result: RBBP9 inhibitor, SUMO HTRF inh)
N=C(N)SCc1nc2ccccc2c(=O)n1-c1ccccc1	ALR inh 97.8
O=C(Nc1ccccc1O)N1c2ccccc2Sc2ccccc21	ALR inh 84 (no result: RBBP9 inhibitor)
Cn1cc(SCC(=O)N2CCN(c3ccccc3)CC2)c2ccccc21	ALR inh 98
CCC(OC(=O)c1nsc(Cl)c1Cl)C(=O)NC(C)(C)C (centres undefined)	none (no result: ALR inh)
CC(=O)Nc1ccc(SC[C@H](c2ccccc2)N2CCN(CCc3ccccc3)CCC2=O)cc1	ALR inh 98 (no result: RBBP9 inhibitor, Rin1-Abl PPI inh)
N/C(=N\O)c1ccc(N2CCN(c3ncccc3C(F)(F)F)CC2)nc1	ALR inh 91.2
O=C(CSc1n[nH]c(-c2ccccc2)n1)c1ccc(O)c(O)c1	ALR inh 99
CCc1nc(N)nc(N)c1-c1ccc(Cl)c(N=[N+]=[N-])c1	none (no result: PREPL inhibitor, UBC13 inh, ALR inh, RBBP9 inhibitor, SUMO HTRF inh)
O=C1NC(=O)C(c2ccccc2[N+](=O)[O-])=C1Nc1ccc(O)c(Cl)c1	ALR inh 99 (no result: RBBP9 inhibitor)
O=C(NNc1cccc(Cl)n1)c1ccc(Cl)nc1	none
Nc1cnc(Nc2ccc(Br)cc2)nc1N	ALR inh 96
COc1ccc(C2C(C(=O)NCc3ccccn3)CCC(=O)N2c2cc(OC)c(OC)c(OC)c2)cc1 (centres undefined)	none
CC(=O)N1CCc2cc(S(=O)(=O)C(C)CC(=O)Nc3ccc(OC(F)(F)F)cc3)ccc21 (centres undefined)	none (no result: RBBP9 inhibitor, SUMO HTRF inh)
CC(C)N1CC=C2C(C#N)=C(N)C(C#N)(C#N)[C@H](c3ccoc3)[C@H]2C1	SUMO HTRF inh 56.2 (no result: UBC13 inh, Rin1-Abl PPI inh)
O=C(NCC1CCCO1)c1sc2cc(Cl)ccc2c1Cl (centres undefined)	none
CC(C)c1ccc(NC2CCCN(C(=O)CN3CCCCC3=O)C2)cc1 (centres undefined)	none (no result: PREPL inhibitor, UBC13 inh, ALR inh, RBBP9 inhibitor, SUMO HTRF inh)
COc1ccc(S(=O)(=O)Cc2ccc(C(=O)N3CCc4ccccc4C3)o2)cc1	ALR inh 97
CC1CCCN(Cc2ccc(OCc3ccccc3)cc2)C1 (centres undefined)	none (no result: RBBP9 inhibitor)
CCOc1ccc(/C=N/Nc2ccccn2)cc1OC	ALR inh 86
CC1(S(=O)(=O)O)CC(=O)c2ccccc2C1=O (centres undefined)	ALR inh 93.2 (no result: RBBP9 inhibitor)
Cn1c(N)c(C(=O)COC(=O)COc2cc(Cl)c(Cl)cc2Cl)c(=O)n(C)c1=O	none (no result: RBBP9 inhibitor, SUMO HTRF inh)
CN(C)c1ccc(C(=S)N2CCOCC2)cc1	ALR inh 99
CCCc1nc(SC2CCCC2)c2c(=O)n(C)c(=O)n(C)c2n1	ALR inh 98.2 (no result: RBBP9 inhibitor)
O=C(O)c1c(-c2ccccc2)cnc2ccccc12	none (no result: PREPL inhibitor, UBC13 inh, ALR inh, RBBP9 inhibitor, SUMO HTRF inh)
C=CCn1c(N)c(C(=O)Nc2ccccc2OC)sc1=S	ALR inh 98
Cn1c(-c2ccc3c(c2)OCO3)cnc1NCc1cccc(O)c1	ALR inh 88
CC(=O)N(c1ccccc1C)C1CCCC1	none
N#Cc1nc(-c2ccccc2F)oc1NCCN1CCOCC1	ALR inh 96
CCS(=O)(=O)N1CCCC(C(=O)NCCN(C)Cc2ccccc2)C1 (centres undefined)	none
COCCN1C[C@@H](CO)O[C@@H](n2cnc3c(NCCCO)ncnc32)C1	none (no result: PREPL inhibitor, UBC13 inh, ALR inh, RBBP9 inhibitor, SUMO HTRF inh)
O=C(Cc1c(F)cccc1Cl)Nc1nccs1	none (no result: RBBP9 inhibitor)
COCCn1c(C)cc(C(=O)COC(=O)c2ccc3c(c2)NC(=O)CS3)c1C	ALR inh 98
Oc1ccc(C(=S)N2CCCCC2)cc1	none
Cc1cc(S(=O)(=O)Nc2cc(C)c(O)c(C)c2)c(C)s1	ALR inh 77
O=C(Cc1ccc([N+](=O)[O-])cc1)Oc1ccccc1	none (no result: PREPL inhibitor, UBC13 inh, ALR inh, RBBP9 inhibitor, SUMO HTRF inh)
COc1cc(-c2nc3cnccn3c2NC(C)(C)CC(C)(C)C)ccc1O	ALR inh 99 (no result: RBBP9 inhibitor)
C#CCOCCOCCOCCNc1nc(N2CCN(C(=O)[C@H](CCCCN)n3cc([C@@H](N)CO)nn3)CC2)nc(N2CCN(C(=O)[C@H](Cc3cc4ccccc4[nH]3)n3cc([C@@H](N)CO)nn3)CC2)n1	UBC13 inh 110 (no result: ALR inh, RBBP9 inhibitor, Rin1-Abl PPI inh)
CCOc1ccc2nc(N3C(=O)C(O)=C(C(=O)c4ccco4)C3c3ccco3)sc2c1 (centres undefined)	none (no result: RBBP9 inhibitor, SUMO HTRF inh)
CN(C)c1ccc(C(=S)N2CCCCCC2)cc1	ALR inh 98
COc1ccc(-n2nnnc2SCC(=O)Nc2cccc(NC(C)=O)c2)cc1OC	ALR inh 99.3
Cc1ccc(-c2nc(C)sc2CC(=O)Nc2cccc(C)c2C)cc1	none
O=C(O)CS(=O)CC(=O)NCc1cccc(C(F)(F)F)c1 (centres undefined)	none
NS(=O)(=O)c1cccc(NC(=O)COC(=O)c2ccc(S(=O)(=O)N3CCOCC3)cc2)c1	none (no result: PREPL inhibitor, UBC13 inh, ALR inh, RBBP9 inhibitor, SUMO HTRF inh)
C#CCOCCOCCOCCNc1nc(N2CCN(C(=O)CCCCCCCCCCNC(=O)[C@H]([C@@H](C)CC)n3cc(CCCCCN)nn3)CC2)nc(N2CCN(C(=O)CCCCCCCCCCNC(=O)[C@@H]([C@H](C)CC)n3cc(CCCCCN)nn3)CC2)n1	PREPL inhibitor 59.4, UBC13 inh 122.6 (no result: RBBP9 inhibitor, Rin1-Abl PPI inh, SUMO HTRF inh)
CSc1nc(NCc2ccco2)c2sc3nc(C(C)C)c4c(c3c2n1)CC(C)(C)OC4	none
CC1(C)CC(=O)c2sc(NS(=O)(=O)c3ccc(F)cc3)nc2C1	none
Cn1cc([N+](=O)[O-])c(C(=O)NCc2ccccc2)n1	none
COC(=O)c1c(NC(=O)CSc2nnc3ccccn23)sc2c1CCC2	none
